Laboratory results taken from ChEMBL document CHEMBL1151227, “Hyperjovinols A and B: Two new phloroglucinol derivatives from Hypericum jovis with antioxidant activity in cell cultures” (J Nat Prod, 2004).

Columns and labels:
[1] = Cytotoxicity against human skin fibroblasts assessed as cell viability by trypan blue exclusion assay relative to control; assay type: cell-based; settings: fibroblast
Outline: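 Normal human skin fibroblasts (lab-derived) grown in MEM with 10% FBS to confluency, then exposed to compounds (diluted from DMSO into medium) for 4 h. Viability was judged against untreated cells by Trypan Blue exclusion, with microscopic inspection for cytotoxicity.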

Fibroblast [2] = assay: Inhibition of endogenous ROS production in human skin fibroblast assessed as DCF-fluorescence at 10 uM after 4 hrs by DCFH-DA assay relative to control; set-up: scale not given: the % may be the effect or the level left
Fibroblast [3] = assay: Inhibition of endogenous ROS production in human skin fibroblast assessed as DCF-fluorescence at 100 uM after 4 hrs by DCFH-DA assay relative to control; set-up: scale not given: the % may be the effect or the level left

SMILES | Activity [1] | Activity (Fibroblast [2]) | Activity (Fibroblast [3])
CC(C)=CCC/C(C)=C/COc1cc(O)c(C(=O)C(C)C)c(O)c1 | Non-toxic | 92.2% | 61.5%
CC(C)=CCCC1(C)CCc2c(cc(O)c(C(=O)C(C)C)c2O)O1 (stereo not given) | Non-toxic | 94.1% | 62.4%
CC(C)=CCC/C(C)=C/Cc1c(O)cc(O)c(C(=O)C(C)C)c1O | Non-toxic | 79.4% | 50.8%
CC(C)=CCCC1(C)CCc2c(O)cc(O)c(C(=O)C(C)C)c2O1 (stereo not given) | Non-toxic | 81.5% | 73%
CC(C)=CCCC(C)(O)CCc1c(O)cc(O)c(C(=O)C(C)C)c1O (stereo not given) [HYPERJOVINOL A] | Non-toxic | 76.1% | 49.2%
Cc1c(C)c2c(c(C)c1O)CCC(C)(C(=O)O)O2 (stereo not given) [TROLOX] |  | 81.4% | 55.2%
CC(C)C(=O)c1c(O)cc2c(c1O)C[C@@H]1C(C)(C)CCC[C@@]1(C)O2 [HYPERJOVINOL B] | Non-toxic | 89.7% | 57.1%
